{"source": "paper PMC4252766", "about": "(FEBS letters, 2014)", "key": {"BRPF1 bromodomain [1]": {"tested_on": "BRPF1 bromodomain", "experiment": "X-ray crystallography of BRPF1 bromodomain with histone peptides", "type": "binding, human", "conditions": "co-crystal structures PDB 4QYL (H2AK5ac) and 4QYD (H4K12ac)", "summary_of_the_method": "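E. coli-expressed BRPF1 bromodomain (residues 629–742), gel-filtered into 20 mM Tris pH 8.0, 150 mM NaCl, 1 mM DTT; 2.3 mM protein + 5 mM peptide; drops at 4°C. H2AK5ac: 0.2 M NH₄SO₄, 0.1 M MES pH 6.5, 30% PEG MME 5,000, seeding, 1% propylene glycol. H4K12ac: 0.1 M HEPES pH 7.5, 10% PEG 6,000, 5% MPD. Flash-cooled, 100 K.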"}, "BRPF1 bromodomain [2]": {"tested_on": "BRPF1 bromodomain", "conditions": "ref [31]; cited from earlier work"}}}
{"substance": "SGRG Kac QGGKARA [H2AK5ac]", "values": [{"measurement": "binding by x-ray crystallography", "setting": "BRPF1 bromodomain [1]", "result": "bind"}, {"measurement": "histone ligand preference", "setting": "BRPF1 bromodomain [2]", "result": "preferentially binds"}]}
{"substance": "GKGGKGLG Kac GGAKR [H4K12ac]", "values": [{"measurement": "binding by x-ray crystallography", "setting": "BRPF1 bromodomain [1]", "result": "bind"}, {"measurement": "histone ligand preference", "setting": "BRPF1 bromodomain [2]", "result": "preferentially binds"}]}
